ChEMBL document CHEMBL5532737, “Lead Identification of Novel Naphthyridine Derivatives as Potent SOS1 Inhibitors” (ACS Med Chem Lett, 2024)
pIC50: −log10 of the molar value. Activity calls are given as the source filed them. The rule behind the calls is not given here.

Experiments:
[1] = Inhibition of ERK phosphorylation in human PC-9 cells incubated for 1 hr by HTRF analysis; assay type: cell-based; conditions: PC-9, 1 h
SOS1-KRAS = SOS1-KRAS (Homo sapiens, UniProt Q07889); assay: Inhibition of SOS1/KRAS G12C mutant (unknown origin) protein-protein interaction incubated for 2 hrs by HTRF analysis; assay type: protein-complex assay
SOS1-KRAS, sequence (Q07889 whole entry, looked up, stated change not applied): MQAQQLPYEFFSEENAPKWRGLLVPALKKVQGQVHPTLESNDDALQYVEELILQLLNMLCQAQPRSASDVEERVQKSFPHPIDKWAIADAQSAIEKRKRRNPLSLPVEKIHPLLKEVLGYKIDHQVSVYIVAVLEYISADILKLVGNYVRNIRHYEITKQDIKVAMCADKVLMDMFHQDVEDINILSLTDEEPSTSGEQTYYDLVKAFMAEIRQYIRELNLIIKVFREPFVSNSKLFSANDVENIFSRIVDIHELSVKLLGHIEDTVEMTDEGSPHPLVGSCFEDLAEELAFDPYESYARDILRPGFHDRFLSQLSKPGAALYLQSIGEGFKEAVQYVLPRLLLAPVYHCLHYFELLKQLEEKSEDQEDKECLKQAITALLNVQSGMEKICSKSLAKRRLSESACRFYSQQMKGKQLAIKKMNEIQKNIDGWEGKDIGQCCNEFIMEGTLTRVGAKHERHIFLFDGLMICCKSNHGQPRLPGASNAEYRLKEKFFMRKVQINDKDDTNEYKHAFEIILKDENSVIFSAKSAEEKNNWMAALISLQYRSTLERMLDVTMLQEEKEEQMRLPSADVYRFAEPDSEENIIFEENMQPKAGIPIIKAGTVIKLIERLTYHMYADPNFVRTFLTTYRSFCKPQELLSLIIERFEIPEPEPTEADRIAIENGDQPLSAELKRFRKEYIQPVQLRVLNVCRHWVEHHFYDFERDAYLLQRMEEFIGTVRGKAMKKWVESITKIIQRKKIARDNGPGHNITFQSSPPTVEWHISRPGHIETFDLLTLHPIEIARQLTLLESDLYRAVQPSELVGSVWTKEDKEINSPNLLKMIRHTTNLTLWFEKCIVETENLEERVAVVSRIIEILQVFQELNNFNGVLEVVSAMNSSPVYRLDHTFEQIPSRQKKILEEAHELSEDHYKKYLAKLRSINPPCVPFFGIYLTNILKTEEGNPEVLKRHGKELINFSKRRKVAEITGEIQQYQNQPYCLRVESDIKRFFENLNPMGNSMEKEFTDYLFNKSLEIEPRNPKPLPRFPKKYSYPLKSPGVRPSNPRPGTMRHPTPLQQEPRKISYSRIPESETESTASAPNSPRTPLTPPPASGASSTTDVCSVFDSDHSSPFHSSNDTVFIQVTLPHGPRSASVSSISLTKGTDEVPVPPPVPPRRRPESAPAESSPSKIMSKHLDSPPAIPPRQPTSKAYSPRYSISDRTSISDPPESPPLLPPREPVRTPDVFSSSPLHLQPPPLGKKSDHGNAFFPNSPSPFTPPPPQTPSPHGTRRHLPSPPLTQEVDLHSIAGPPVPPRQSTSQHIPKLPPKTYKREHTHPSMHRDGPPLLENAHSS

[2] = Clearance in ICR mouse at 1 mg/kg, iv measured upto 24 hrs by LCMS analysis; assay type: ADME, organism-based; conditions: in vivo
Summary of the method: (§1)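 Mice were dosed once orally at 5 mg/kg or intravenously at 1 mg/kg, both in solution in 5% DMSO + 95% (20% HP-β-CD). Cmax is the highest observed plasma concentration, AUC the area under the plasma concentration–time curve, and F the bioavailability. CL is reported as elimination rate and t1/2 as elimination half-life.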

[3] = Cmax in ICR mouse at 5 mg/kg, po measured upto 24 hrs by LCMS analysis; assay type: ADME, organism-based; conditions: in vivo; summary of the method: as §1
[4] = Oral bioavailability in ICR mouse at 5 mg/kg measured upto 24 hrs by LCMS analysis; assay type: ADME, organism-based; conditions: in vivo; summary of the method: as §1
[5] = AUC in ICR mouse at 5 mg/kg, po measured upto 24 hrs by LCMS analysis; assay type: ADME, organism-based; conditions: in vivo; summary of the method: as §1
[6] = Elimination half life in ICR mouse at 1 mg/kg, iv measured upto 24 hrs by LCMS analysis; assay type: ADME, organism-based; conditions: in vivo, read-out: beta t1/2 (converted); summary of the method: as §1
NCI-H358 [7] = assay: Antiproliferative activity against human NCI-H358 cells harboring KRAS G12C mutant assessed as inhibition of cell proliferation incubated for 5 days by celltiter-glo 3D assay; assay type: functional, cell-based; conditions: NCI-H358, 120 h
NCI-H358 [8] = assay: Antitumor activity against human NCI-H358 cells harboring KRAS G12C mutant xenografted in BALB/c mouse assessed as reduction in ERK phosphorylation at 50 mg/kg, po measured after 28 days; assay type: functional, organism-based; conditions: time 28.0 day
NCI-H358 [9] = assay: Antitumor activity against human NCI-H358 cells harboring KRAS G12C mutant xenografted in BALB/c mouse assessed as tumor growth inhibition at 50 mg/kg, po measured after 28 days; assay type: functional; conditions: NCI-H358, 672 h, time 28 day, read-out: TGI
Summary of the method: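 Subcutaneous NCI-H358 (KRAS G12C) xenograft mice given the drug orally. Efficacy is expressed as tumour growth inhibition (TGI), shown as mean ± SEM and compared with the vehicle group on day 28 (P < 0.05). Tumour p-ERK and plasma drug levels were measured 2 and 24 h after treatment.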

[10] = Toxicity against BALB/c mouse xenografted with human NCI-H358 cells harboring KRAS G12C mutant assessed as body weight loss at 50 mg/kg, po measured after 28 days; assay type: organism-based; conditions: in vivo, 672 h, time 28 day
[11] = biological target: Voltage-gated inwardly rectifying potassium channel KCNH2 (Homo sapiens, UniProt Q12809); assay: Inhibition of hERG transfected in HEK293 cells by whole-cell manual patch clamp assay; assay type: toxicity, cell-based
Voltage-gated inwardly rectifying potassium channel KCNH2, sequence (Q12809 whole entry): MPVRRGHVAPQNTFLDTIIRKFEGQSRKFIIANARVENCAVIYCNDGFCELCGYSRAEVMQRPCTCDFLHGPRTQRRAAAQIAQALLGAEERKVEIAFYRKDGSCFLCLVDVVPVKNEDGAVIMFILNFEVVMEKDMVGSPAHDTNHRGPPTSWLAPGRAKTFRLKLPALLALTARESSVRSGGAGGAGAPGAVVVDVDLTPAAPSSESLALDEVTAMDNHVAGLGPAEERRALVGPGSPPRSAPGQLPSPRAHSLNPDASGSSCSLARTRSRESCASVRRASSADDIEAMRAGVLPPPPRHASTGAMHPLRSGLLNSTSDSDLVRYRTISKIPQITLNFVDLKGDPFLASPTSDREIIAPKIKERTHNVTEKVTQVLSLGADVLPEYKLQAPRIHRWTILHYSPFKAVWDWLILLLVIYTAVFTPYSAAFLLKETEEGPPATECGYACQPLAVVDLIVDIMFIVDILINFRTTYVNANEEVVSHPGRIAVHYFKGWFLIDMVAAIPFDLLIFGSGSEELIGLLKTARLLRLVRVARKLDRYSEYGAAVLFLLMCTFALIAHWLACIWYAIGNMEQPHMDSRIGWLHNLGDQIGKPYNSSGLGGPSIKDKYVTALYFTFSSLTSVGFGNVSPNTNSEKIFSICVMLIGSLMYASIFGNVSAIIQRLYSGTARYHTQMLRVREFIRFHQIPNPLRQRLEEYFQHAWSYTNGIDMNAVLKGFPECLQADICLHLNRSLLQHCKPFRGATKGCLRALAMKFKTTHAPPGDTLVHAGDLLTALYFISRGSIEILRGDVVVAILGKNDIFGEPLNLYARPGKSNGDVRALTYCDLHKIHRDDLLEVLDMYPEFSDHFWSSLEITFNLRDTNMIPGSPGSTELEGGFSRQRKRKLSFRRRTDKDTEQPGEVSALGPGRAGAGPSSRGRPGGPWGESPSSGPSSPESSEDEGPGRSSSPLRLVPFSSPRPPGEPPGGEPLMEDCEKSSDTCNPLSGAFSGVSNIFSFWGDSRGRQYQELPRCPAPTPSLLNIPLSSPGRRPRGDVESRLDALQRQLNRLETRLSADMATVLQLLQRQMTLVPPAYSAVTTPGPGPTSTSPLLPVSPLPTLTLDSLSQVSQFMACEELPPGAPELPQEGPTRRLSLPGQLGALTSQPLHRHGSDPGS

Cytochrome P450 1A2 = biological target: T1, Cytochrome P450 1A2 (Homo sapiens, UniProt P05177); assay: Inhibition of CYP1A2 in human liver microsomes incubated for 5 mins by LC-MS/MS analysis; assay type: ADME, Microsome
T1 sequence (P05177 whole entry): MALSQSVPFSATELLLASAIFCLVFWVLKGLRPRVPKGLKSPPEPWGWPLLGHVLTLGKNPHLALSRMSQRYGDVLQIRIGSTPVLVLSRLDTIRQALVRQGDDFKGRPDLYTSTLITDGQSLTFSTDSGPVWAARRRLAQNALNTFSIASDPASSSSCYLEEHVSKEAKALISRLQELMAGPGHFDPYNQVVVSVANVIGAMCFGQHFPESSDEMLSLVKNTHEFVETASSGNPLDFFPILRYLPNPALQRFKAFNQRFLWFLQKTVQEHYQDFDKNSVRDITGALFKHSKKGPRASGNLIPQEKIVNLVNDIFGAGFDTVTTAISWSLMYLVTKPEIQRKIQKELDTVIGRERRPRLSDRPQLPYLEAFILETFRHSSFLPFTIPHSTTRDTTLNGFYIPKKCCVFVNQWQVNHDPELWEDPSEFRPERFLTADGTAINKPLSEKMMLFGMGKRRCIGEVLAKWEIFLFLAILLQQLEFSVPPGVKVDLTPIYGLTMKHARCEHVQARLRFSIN

Cytochrome P450 2C9 = Cytochrome P450 2C9 (Homo sapiens, UniProt P11712); assay: Inhibition of CYP2C9 in human liver microsomes incubated for 5 mins by LC-MS/MS analysis; assay type: ADME, Microsome
Cytochrome P450 2C9, sequence (P11712 whole entry): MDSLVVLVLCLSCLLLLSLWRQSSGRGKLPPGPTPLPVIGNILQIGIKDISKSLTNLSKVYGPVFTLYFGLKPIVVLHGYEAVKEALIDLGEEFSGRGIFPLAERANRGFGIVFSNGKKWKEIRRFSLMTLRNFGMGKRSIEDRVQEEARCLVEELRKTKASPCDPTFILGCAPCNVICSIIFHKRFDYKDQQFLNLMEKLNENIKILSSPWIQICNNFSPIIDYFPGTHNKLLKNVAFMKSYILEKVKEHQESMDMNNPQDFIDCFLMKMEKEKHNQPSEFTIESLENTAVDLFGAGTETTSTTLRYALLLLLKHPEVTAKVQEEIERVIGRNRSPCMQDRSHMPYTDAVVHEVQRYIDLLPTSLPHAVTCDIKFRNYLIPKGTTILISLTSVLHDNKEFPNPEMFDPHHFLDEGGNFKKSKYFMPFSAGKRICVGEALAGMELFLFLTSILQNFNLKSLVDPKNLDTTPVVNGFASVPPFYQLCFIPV

NCI-H358 [12] = assay: Antitumor activity against human NCI-H358 cells harboring KRAS G12C mutant xenografted in BALB/c mouse assessed as reduction in ERK phosphorylation at 50 mg/kg, po measured for 2 to 24 hrs; assay type: functional, organism-based; conditions: time 2-24 hrs
Summary of the method: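 Tumor samples from NCI-H358 xenograft mice were assayed for p-ERK levels at 2 and 24 h after drug treatment. Plasma drug concentrations were measured at the same time points. Data are given as mean ± SEM.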

[13] = Drug concentration in mouse plasma at 50 mg/kg, po measured for 8 hrs; assay type: ADME, organism-based; conditions: in vivo
Summary of the method: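 Mice received a single 50 mg/kg dose, and the unbound drug concentration in plasma was followed over time.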

Cytochrome P450 2C19 = Cytochrome P450 2C19 (Homo sapiens, UniProt P33261); assay: Inhibition of CYP2C19 in human liver microsomes incubated for 5 mins by LC-MS/MS analysis; assay type: ADME, Microsome
Cytochrome P450 2C19, sequence (P33261 whole entry): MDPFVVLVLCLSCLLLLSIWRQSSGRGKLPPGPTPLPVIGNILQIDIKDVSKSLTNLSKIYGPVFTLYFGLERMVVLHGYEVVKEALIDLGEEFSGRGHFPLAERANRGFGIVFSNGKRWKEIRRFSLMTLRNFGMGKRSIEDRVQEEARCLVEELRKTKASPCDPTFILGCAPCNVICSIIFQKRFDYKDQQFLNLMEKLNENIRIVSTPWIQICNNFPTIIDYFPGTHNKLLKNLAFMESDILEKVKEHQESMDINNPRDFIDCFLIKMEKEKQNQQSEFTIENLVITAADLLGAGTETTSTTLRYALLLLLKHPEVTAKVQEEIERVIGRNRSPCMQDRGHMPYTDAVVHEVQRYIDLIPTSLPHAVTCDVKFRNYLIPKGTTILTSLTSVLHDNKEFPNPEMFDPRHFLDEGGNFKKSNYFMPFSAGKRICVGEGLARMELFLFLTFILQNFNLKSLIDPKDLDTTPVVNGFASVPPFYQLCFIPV

[14] = Plasma protein binding in rat assessed as unbound fraction incubated for 4 hrs by LC-MS/MS analysis; assay type: ADME, cell-free
[15] = Plasma protein binding in human assessed as unbound fraction incubated for 4 hrs by LC-MS/MS analysis; assay type: ADME, cell-free
Cytochrome P450 2D6 = Cytochrome P450 2D6 (Homo sapiens, UniProt P10635); assay: Inhibition of CYP2D6 in human liver microsomes incubated for 5 mins by LC-MS/MS analysis; assay type: ADME, Microsome
Cytochrome P450 2D6, sequence (P10635 whole entry): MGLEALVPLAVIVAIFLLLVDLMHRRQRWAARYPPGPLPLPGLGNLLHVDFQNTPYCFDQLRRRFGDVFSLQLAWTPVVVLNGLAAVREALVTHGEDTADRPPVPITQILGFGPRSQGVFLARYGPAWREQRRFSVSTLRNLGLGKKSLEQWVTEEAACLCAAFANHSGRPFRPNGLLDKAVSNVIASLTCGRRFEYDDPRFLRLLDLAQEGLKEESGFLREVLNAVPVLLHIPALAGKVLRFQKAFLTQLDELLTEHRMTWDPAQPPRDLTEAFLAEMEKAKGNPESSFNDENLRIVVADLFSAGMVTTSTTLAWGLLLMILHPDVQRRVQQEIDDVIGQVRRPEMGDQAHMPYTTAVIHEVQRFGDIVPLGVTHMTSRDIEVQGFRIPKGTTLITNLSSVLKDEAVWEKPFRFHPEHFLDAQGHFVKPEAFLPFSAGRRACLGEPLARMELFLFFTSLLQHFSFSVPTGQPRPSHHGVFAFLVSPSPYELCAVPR

[16] = Plasma protein binding in mouse assessed as unbound fraction incubated for 4 hrs by LC-MS/MS analysis; assay type: ADME, cell-free
[17] = Plasma protein binding in dog assessed as unbound fraction incubated for 4 hrs by LC-MS/MS analysis; assay type: ADME, cell-free, Canis lupus familiaris
Cytochrome P450 3A4 = Cytochrome P450 3A4 (Homo sapiens, UniProt P08684); assay: Inhibition of CYP3A4 in human liver microsomes incubated for 5 mins by LC-MS/MS analysis; assay type: ADME, Microsome
Cytochrome P450 3A4, sequence (P08684 whole entry): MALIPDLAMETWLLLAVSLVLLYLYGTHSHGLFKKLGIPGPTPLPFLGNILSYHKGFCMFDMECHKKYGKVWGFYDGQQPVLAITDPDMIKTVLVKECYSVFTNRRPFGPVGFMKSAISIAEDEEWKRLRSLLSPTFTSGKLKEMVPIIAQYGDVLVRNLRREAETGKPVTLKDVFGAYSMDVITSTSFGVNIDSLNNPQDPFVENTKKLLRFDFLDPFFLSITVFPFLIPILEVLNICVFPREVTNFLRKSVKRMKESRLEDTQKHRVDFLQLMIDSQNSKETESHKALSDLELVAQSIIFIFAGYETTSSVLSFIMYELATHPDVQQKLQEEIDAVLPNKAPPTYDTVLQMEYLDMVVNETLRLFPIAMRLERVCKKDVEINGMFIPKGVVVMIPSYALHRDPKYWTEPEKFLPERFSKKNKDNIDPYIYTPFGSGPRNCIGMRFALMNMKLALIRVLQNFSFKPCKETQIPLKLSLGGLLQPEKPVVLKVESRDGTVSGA

COc1cc2nccc(N[C@H](C)c3cccc(C(F)F)c3F)c2cc1N1CCS(=O)(=O)CC1
pIC50 [1]: 7.77 | pIC50 (SOS1-KRAS): 8.07 | clearance [2]: 127 mL/min/kg | Cmax [3]: 10 ng/mL | bioavailability [4]: 5% | AUC at 24 h [5]: 29 ng·h/mL | half-life [6]: 1.75 h

COc1cc2nccc(N[C@H](C)c3cccc(C(F)F)c3F)c2cc1C1CC1
pIC50 [1]: 5.97 | pIC50 (SOS1-KRAS): 7.64

COc1cc2nc(C)nc(N[C@H](C)c3cc(N)cc(C(F)(F)F)c3)c2cc1O[C@H]1CCOC1
pIC50 [1]: 6.52 | pIC50 (NCI-H358 [7]): 7.05 | Activity (NCI-H358 [8]): Active | inhibition in vivo at 50 mg/kg (NCI-H358 [9]): 49% | Activity [10]: Non-Toxic

COc1cc2nccc(N[C@H](C)c3cccc(C(F)F)c3F)c2cc1O[C@H]1CCOC1
pIC50 [1]: 6.67 | pIC50 (SOS1-KRAS): 8.17

C[C@@H](Nc1ccnc2cnc(N3CCN(C)C(=O)C3)cc12)c1cccc(C(F)F)c1F
pIC50 [1]: 6.89 | pIC50 (SOS1-KRAS): 8.16

CC(=O)N1CCC(c2cc3c(N[C@H](C)c4cccc(C(F)F)c4F)ccnc3cn2)C1 (some centres undefined)
pIC50 [1]: 6.78 | pIC50 (SOS1-KRAS): 7.66

CC(=O)NC1CCN(c2cc3c(N[C@H](C)c4cccc(C(F)F)c4F)ccnc3cn2)CC1
pIC50 [1]: 6.31 | pIC50 (SOS1-KRAS): 7.92

C[C@@H](Nc1ccnc2cnc(N3CCS(=O)(=O)CC3)cc12)c1cccc(C(F)F)c1F
pIC50 [1]: 7.25 | pIC50 (SOS1-KRAS): 8.28 | clearance [2]: 67 mL/min/kg | Cmax [3]: 136 ng/mL | bioavailability [4]: 36% | AUC at 24 h [5]: 406 ng·h/mL | half-life [6]: 1.18 h

COc1cc2nccc(N[C@H](C)c3cccc(C(F)F)c3F)c2cc1O[C@H]1CCN(C(C)=O)C1
pIC50 [1]: 7.35 | pIC50 (SOS1-KRAS): 8.42 | clearance [2]: 107 mL/min/kg | Cmax [3]: 77 ng/mL | bioavailability [4]: 19% | AUC at 24 h [5]: 152 ng·h/mL | half-life [6]: 0.45 h

COc1cc2nccc(N[C@H](C)c3cccc(C(F)F)c3F)c2cc1C1CCN(C(C)=O)CC1
pIC50 [1]: 5.99 | pIC50 (SOS1-KRAS): 7.96

COc1cc2nccc(N[C@H](C)c3cccc(C(F)F)c3F)c2cc1OC1CCNCC1
pIC50 [1]: 5.97 | pIC50 (SOS1-KRAS): 7.89

COc1cc2nccc(N[C@H](C)c3cccc(C(F)F)c3F)c2cc1OC
pIC50 [1]: 6.26 | pIC50 (SOS1-KRAS): 7.96

COc1cc2nccc(N[C@H](C)c3cccc(C(F)F)c3F)c2cc1O[C@H]1CCN(C)C1
pIC50 [1]: 6.53 | pIC50 (SOS1-KRAS): 7.82

C[C@@H](Nc1ccnc2cnc(O[C@H]3CCOC3)cc12)c1cccc(C(F)F)c1F
pIC50 [1]: 6.11 | pIC50 (SOS1-KRAS): 7.82

COc1cc2nccc(N[C@H](C)c3cccc(C(F)F)c3F)c2cc1O[C@H]1CCNC1
pIC50 [1]: 6.30 | pIC50 (SOS1-KRAS): 8.22

C[C@@H](Nc1ccnc2cnc(N3CCN(S(C)(=O)=O)CC3)cc12)c1cccc(C(F)F)c1F
pIC50 (SOS1-KRAS): 7.89

COc1cc2nccc(N[C@H](C)c3cccc(C(F)F)c3F)c2cc1O[C@H]1CCN(C(=O)C2CC2)C1
pIC50 [1]: 7.04 | pIC50 (SOS1-KRAS): 8.00

COc1cc2nccc(N[C@H](C)c3cccc(C(F)F)c3F)c2cc1C1CCNCC1
pIC50 [1]: 6.10 | pIC50 (SOS1-KRAS): 7.85

C[C@@H](Nc1ccnc2cnc(N3CCC(O)CC3)cc12)c1cccc(C(F)F)c1F
pIC50 [1]: 6.81 | pIC50 (SOS1-KRAS): 8.07

CC(=O)N1CCN(c2cc3c(N[C@H](C)c4cccc(C(F)F)c4F)ccnc3cn2)CC1
pIC50 [1]: 7.27 | pIC50 [11]: 5.61 | pIC50 (Cytochrome P450 1A2): 4.76 | pIC50 (NCI-H358 [7]): 6.49 | pIC50 (Cytochrome P450 2C9): 5.24 | Activity (NCI-H358 [12]): Active | Drug uptake [13]: Active | inhibition in vivo at 50 mg/kg (NCI-H358 [9]): 76% | pIC50 (Cytochrome P450 2C19): 5.50 | fraction unbound at 4 h [14]: 0.0529 | fraction unbound at 4 h [15]: 0.0481 | pIC50 (SOS1-KRAS): 8.24 | clearance [2]: 35 mL/min/kg | Cmax [3]: 714 ng/mL | pIC50 (Cytochrome P450 2D6): 4.95 | bioavailability [4]: 81% | fraction unbound at 4 h [16]: 0.0675 | AUC at 24 h [5]: 1950 ng·h/mL | fraction unbound at 4 h [17]: 0.0545 | pIC50 (Cytochrome P450 3A4): < 4.30 | half-life [6]: 1.53 h

COc1cc2nccc(N[C@H](C)c3cccc(C(F)F)c3F)c2cc1O[C@H]1CCN(C(=O)C2CCOCC2)C1
pIC50 [1]: 7.14 | pIC50 (SOS1-KRAS): 7.89

COc1cc2nccc(N[C@H](C)c3cccc(C(F)F)c3F)c2cc1N1CCN(C(C)=O)CC1
pIC50 [1]: 7.52 | pIC50 (SOS1-KRAS): 8.06

CC(=O)N1CCC(c2cc3c(N[C@H](C)c4cccc(C(F)F)c4F)ccnc3cn2)CC1
pIC50 [1]: 7.11 | pIC50 (SOS1-KRAS): 8.01 | clearance [2]: 40 mL/min/kg | Cmax [3]: 424 ng/mL | bioavailability [4]: 25% | AUC at 24 h [5]: 578 ng·h/mL | half-life [6]: 0.88 h

C[C@@H](Nc1ccnc2cnc(N3CCOCC3)cc12)c1cccc(C(F)F)c1F
pIC50 [1]: 6.46 | pIC50 (SOS1-KRAS): 8.15
